From ChEMBL document CHEMBL4190408 (J Med Chem, 2018) come the findings set out here.

By half-life is commonly meant the time needed for the level to fall by half in the phase considered. Low readings indicate rapid decline, high ones slow decline. For orientation: microsomal CLint means the rate of metabolic loss divided by the concentration. Read a low microsomal CLint as greater metabolic stability. In general, CL/F refers to the apparent clearance, not corrected for the fraction that reaches the circulation. Usually solubility (kinetic) stands for solubility judged after dilution from a stock solution rather than from solid. A word on the clearance: it is the rate of elimination divided by the concentration. Low readings indicate a low capacity for elimination, high ones a high capacity for elimination. What is called IC50 is the point on the concentration scale where inhibition reaches its midpoint. A word on the bioavailability: it is dose-corrected exposure relative to a reference, in per cent. Read a low bioavailability as poor availability. What is called fraction unbound is the share of the substance not bound to proteins or other matrix. The term logD denotes lipophilicity at a set pH, counting ionised and neutral species. Low readings indicate lower lipophilicity, high ones higher lipophilicity.

Data set [1] is described as follows: Volume of distribution at steady state in Balb/c mouse at 1 mg/kg, iv. Format: ADME, organism-based. Particulars: Balb/c, in vivo, read-out: Vdss. A digest of the protocol: (§1)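 Intravenous PK in male Balb/C mice, n=3, at 1 mpk. Vehicle was 30% DMA or 15% NMP, depending on the compound.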
The subject of data set [2] is Mus musculus. Briefly: Unbound Cmax in Balb/c mouse at 10 mg/kg, po after 1 hr. Format: ADME, organism-based. Particulars: in vivo.
Data set [3] in a line: Half life in Balb/c mouse at 1 mg/kg, iv. In kind it is ADME, organism-based. Particulars: Balb/c, in vivo. A digest of the protocol: as §1
Data set [4] is described as follows: in vitro. Particulars: mouse.
Data set [5] in a line: Apparent clearance in Balb/c mouse at 10 mg/kg, po after 1 hr. Format: ADME, organism-based. Particulars: in vivo.
Data set [6] in a line: physchem.
Data set [7] deals with Mus musculus. Briefly: Unbound AUC (infinity) in Balb/c mouse at 10 mg/kg, po after 1 hr. Format: ADME, organism-based. Particulars: in vivo.
The nature of data set [8]: Clearance in Balb/c mouse at 1 mg/kg, iv. In kind it is ADME, organism-based. Particulars: Balb/c, in vivo. In a few lines: as §1
For data set [9], the target named is T1, Voltage-gated inwardly rectifying potassium channel KCNH2 (Homo sapiens, UniProt Q12809).
Data set [10] addresses T2, Cytochrome P450 3A4 (Homo sapiens, UniProt P08684).
The nature of data set [11]: Oral bioavailability in Balb/c mouse at 10 mg/kg after 1 hr. Particulars: Balb/c, in vivo. Format: ADME, organism-based. A digest of the protocol: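 Male Balb/C mice, n=3. Oral dose of 10 mpk as a homogeneous suspension of crystalline solid in 0.1% Tween 80, 0.1% silicone antifoam, 1% methylcellulose (400 cps) in water. I.v. dose of 1 mpk in 30% DMA or 15% NMP, depending on the compound. Bioavailability was extrapolated from the i.v./p.o. experiments.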

Data set [12] can be described thus: in vitro. Particulars: human.
The subject of data set [13] is Mus musculus. Nature of the data set: Unbound AUC in Balb/c mouse at 1 mg/kg, iv. Particulars: in vivo. Format: ADME, organism-based. A digest of the protocol:
as §1

The nature of data set [14]: Thermodynamic solubility of the compound in pH 7.4 solution after 90 mins by UVLC-MS analysis. Format: physicochemical. Particulars: for solubility thermodynamic at 1.5 h: pH 7.4 solution, pH 7.4, read-out: Therm_solubility; for Therm_solubility: buffer, pH 7.4, 1.5 h.
Data set [15] in a line: Fraction unbound in mouse blood. In kind it is ADME, tissue-based.
The nature of data set [16]: physchem. Particulars: phosphate buffer, pH 7.4.
The target of data set [17] is T2, Cytochrome P450 3A4. Particulars: liver microsomes. For orientation: Microsomes from liver hold many membrane-bound enzymes, among them those of drug oxidation.
For data set [18], the target named is T1, Voltage-gated inwardly rectifying potassium channel KCNH2. The source holds these as a separate data set.
For data set [19] the following is noted: buffer, pH 7.4, 1.5 h.
The target of data set [20] is Phosphatidylinositol 4-kinase type 2-beta (Homo sapiens) (UniProt Q8TCG2). Briefly: Inhibition of recombinant human full length GST-tagged PI4K2beta expressed in insect cells at 10 uM.
The target of data set [21] is Phosphatidylinositol 4-kinase type 2-alpha (Homo sapiens) (UniProt Q9BTU6). Nature of the data set: Inhibition of recombinant human full length GST-tagged PI4K2alpha expressed in insect cells at 10 uM.
For data set [22], the target named is Phosphatidylinositol 4-kinase alpha (Homo sapiens) (UniProt P42356). Nature of the data set: Inhibition of PI4K3alpha (unknown origin) at 10 uM.
The target of data set [23] is Phosphatidylinositol 4-kinase beta (Homo sapiens, UniProt Q9UBF8). Nature of the data set: Inhibition of recombinant human full length GST-tagged PI4K3beta expressed in baculovirus expression system using PI lipid kinase substrate after 60 mins by ADP-Glo assay. For orientation: In ADP-Glo the light output rises with the ADP produced.
For data set [24] the following is noted: buffer, 1.5 h, pH 7.4.

≈ marks a conversion by molar mass, not a printed value. Calls of active or inactive are those of the source.

T1 sequence (Q12809 whole entry): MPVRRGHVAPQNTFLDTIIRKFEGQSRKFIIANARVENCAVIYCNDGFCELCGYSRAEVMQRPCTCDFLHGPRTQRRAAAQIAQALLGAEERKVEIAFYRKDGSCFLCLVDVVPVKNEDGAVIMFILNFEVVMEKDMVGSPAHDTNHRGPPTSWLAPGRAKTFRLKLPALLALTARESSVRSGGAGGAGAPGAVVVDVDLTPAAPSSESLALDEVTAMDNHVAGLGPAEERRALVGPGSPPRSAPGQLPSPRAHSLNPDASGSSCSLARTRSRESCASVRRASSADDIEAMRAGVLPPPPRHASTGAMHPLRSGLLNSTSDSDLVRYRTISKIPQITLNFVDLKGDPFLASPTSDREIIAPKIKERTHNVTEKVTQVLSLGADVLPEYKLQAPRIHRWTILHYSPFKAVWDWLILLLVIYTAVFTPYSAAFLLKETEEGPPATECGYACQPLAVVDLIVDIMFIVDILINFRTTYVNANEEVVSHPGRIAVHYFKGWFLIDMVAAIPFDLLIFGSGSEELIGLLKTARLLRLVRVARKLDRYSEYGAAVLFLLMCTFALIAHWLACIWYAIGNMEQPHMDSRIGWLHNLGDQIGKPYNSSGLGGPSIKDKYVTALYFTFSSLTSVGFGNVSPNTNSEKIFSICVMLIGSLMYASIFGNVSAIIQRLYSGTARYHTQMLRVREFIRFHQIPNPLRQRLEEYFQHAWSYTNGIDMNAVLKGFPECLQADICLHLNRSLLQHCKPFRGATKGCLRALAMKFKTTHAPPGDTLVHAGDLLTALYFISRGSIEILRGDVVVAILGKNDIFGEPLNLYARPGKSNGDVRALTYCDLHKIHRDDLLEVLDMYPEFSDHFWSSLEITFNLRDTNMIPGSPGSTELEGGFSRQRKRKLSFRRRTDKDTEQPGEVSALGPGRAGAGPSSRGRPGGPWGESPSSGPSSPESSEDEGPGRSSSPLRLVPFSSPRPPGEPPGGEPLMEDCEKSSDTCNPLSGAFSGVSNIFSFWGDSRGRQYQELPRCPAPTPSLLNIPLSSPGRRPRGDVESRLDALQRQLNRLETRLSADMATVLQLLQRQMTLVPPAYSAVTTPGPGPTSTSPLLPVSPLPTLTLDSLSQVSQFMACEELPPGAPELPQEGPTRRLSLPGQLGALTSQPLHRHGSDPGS
T2 sequence (P08684 whole entry): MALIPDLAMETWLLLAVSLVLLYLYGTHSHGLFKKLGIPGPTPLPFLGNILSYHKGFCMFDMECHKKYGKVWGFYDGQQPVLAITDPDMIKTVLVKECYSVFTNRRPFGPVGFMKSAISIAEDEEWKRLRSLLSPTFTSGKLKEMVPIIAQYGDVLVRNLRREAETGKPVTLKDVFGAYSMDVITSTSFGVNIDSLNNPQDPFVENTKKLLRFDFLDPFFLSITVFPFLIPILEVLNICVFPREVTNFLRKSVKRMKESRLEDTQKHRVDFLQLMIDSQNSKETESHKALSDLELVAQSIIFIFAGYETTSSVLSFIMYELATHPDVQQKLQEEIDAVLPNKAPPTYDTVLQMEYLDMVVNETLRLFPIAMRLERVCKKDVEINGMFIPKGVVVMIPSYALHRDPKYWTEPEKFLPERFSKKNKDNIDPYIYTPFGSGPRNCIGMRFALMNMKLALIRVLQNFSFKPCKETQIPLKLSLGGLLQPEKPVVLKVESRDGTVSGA
Sequence of Phosphatidylinositol 4-kinase beta (Q9UBF8 whole entry): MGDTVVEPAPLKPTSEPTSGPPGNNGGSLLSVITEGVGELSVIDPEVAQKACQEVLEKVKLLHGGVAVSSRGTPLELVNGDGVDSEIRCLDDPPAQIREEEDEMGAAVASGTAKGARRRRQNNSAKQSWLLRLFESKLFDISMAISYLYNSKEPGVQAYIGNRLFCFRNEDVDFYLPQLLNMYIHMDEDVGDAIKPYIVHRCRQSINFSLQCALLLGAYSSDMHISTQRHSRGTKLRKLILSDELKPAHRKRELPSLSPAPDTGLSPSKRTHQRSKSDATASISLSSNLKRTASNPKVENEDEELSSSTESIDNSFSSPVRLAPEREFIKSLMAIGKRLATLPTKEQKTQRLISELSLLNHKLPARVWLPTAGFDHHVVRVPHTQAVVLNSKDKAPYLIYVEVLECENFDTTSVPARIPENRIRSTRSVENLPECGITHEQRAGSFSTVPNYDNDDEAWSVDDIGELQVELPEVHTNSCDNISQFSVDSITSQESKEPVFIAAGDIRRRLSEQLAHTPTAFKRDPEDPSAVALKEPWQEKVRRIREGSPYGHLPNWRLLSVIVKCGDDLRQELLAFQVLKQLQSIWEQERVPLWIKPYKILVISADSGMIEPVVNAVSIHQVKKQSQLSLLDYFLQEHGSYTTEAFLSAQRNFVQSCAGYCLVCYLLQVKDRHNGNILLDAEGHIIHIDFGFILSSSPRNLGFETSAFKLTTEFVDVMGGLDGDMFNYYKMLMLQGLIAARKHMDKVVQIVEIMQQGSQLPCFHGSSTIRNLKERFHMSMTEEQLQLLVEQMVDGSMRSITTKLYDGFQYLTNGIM
Sequence of Phosphatidylinositol 4-kinase type 2-alpha (Homo sapiens) (Q9BTU6 whole entry): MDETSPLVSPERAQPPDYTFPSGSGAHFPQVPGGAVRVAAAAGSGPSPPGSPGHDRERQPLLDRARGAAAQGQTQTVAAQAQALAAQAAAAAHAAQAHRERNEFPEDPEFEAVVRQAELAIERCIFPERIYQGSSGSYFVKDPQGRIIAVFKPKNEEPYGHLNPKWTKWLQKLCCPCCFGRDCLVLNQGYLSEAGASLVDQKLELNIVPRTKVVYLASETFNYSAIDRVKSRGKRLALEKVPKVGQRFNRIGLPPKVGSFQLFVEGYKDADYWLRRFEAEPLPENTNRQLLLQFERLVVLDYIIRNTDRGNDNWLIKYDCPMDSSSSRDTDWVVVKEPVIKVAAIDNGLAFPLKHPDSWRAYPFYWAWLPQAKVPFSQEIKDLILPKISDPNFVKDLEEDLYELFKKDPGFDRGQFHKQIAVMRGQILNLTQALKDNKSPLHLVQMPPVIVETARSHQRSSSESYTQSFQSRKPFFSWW
Sequence of Phosphatidylinositol 4-kinase type 2-beta (Homo sapiens) (Q8TCG2 whole entry): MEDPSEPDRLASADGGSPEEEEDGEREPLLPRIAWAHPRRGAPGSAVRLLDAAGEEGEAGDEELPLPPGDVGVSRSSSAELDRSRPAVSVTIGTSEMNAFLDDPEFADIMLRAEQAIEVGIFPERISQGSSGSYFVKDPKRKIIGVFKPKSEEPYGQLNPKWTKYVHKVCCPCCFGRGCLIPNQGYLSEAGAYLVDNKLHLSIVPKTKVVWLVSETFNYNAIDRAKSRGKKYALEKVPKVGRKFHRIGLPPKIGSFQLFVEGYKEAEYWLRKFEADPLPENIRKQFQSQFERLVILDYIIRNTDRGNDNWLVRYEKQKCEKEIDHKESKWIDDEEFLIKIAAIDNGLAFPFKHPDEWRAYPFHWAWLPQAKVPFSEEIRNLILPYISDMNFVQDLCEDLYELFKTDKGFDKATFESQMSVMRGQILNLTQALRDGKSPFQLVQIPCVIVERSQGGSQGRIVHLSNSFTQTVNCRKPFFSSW

Regarding `COc1ccc(NC(=O)N2CCN(c3nc(N)nc4scnc34)[C@@H](C)C2)cc1`, the Vd in data set [1] was determined as 1 L/kg. The compound also gave a fCmax in data set [2] of 194 nM. Also, in data set [3], the half-life was 54 min. The microsomal CLint at 0.75 h, 3 µM in data set [4] (liver microsomes) was determined as 35 µL/min/mg; in data set [12] (liver microsomes), 14 µL/min/mg. In addition, the CL/F in data set [5] came out at 42 mL/min/kg. Also, the kinetic solubility at 1.5 h in data set [6] (buffer, pH 7.4) is above 350 µM. The fAUC was 0.205 µM·h in data set [7] and 0.03 µM·h in [13]. For the same compound, the clearance in data set [8] turned out to be 29 mL/min/kg. Further, the IC50 is 17 µM in data set [9] and above 20 µM in data set [10]. Moreover, the bioavailability in data set [11] came to 68%. Besides, in data set [14], the solubility thermodynamic at 1.5 h was 30 µM (≈ 12 µg/mL). For the same compound, the fraction unbound in data set [15] amounted to 0.02. This compound also showed a logD at 1.5 h in [16] of 2.32.
`COc1ccc(NC(=O)N2CCN(c3nc(N)nc4scnc34)C(C)C2C)cc1` (stereo not given): the IC50 result in [17] and in [18] was “Nd(Insoluble)” throughout. Also, in data set [6] (buffer, pH 7.4), the solubility (kinetic) at 1.5 h is above 350 µM. The Therm_solubility entry in [14] is “Nd(Insoluble)”.
For the compound `COc1ccc(NC(=O)N2C[C@H](C)N(c3nc(N)nc4scnc34)C[C@H]2C)cc1`, the IC50 entry in [17] and in data set [18] was “Nd(Insoluble)” each time. Further, in data set [6] (buffer, pH 7.4), the kinetic solubility at 1.5 h was 88 µM (≈ 36.4 µg/mL). Also, the Therm_solubility result in [14] is “Nd(Insoluble)”.
Consider `COc1ccc(NC(=O)N2CCN(c3nc(N)nc4scnc34)CC2C)cc1` (stereo not given), for which the IC50 entry in data set [17] and in [18] was “Nd(Insoluble)” in each case. In data set [6] (buffer, pH 7.4), this compound returned a solubility (kinetic) at 1.5 h above 350 µM. Further, the Therm_solubility entry in data set [14] is on record as “Nd(Insoluble)”.
The compound `COc1ccc(NC(=O)N2CCN(c3nc(N)nc4scnc34)[C@@H](C)C2)c(C)n1` had a kinetic solubility at 1.5 h in data set [6] (buffer, pH 7.4) above 350 µM. Also, the figures for the IC50 in data set [9] and in data set [10] were above 30 µM and above 20 µM, respectively. For the same compound, the solubility thermodynamic at 1.5 h in [14] was 362 µM (≈ 150 µg/mL).
`COc1ccc(NC(=O)N2CCN(c3nc(N)nc4sc(-c5ccccc5)nc34)CC2)cc1`: the microsomal CLint at 0.75 h, 3 µM in [4] (liver microsomes) amounted to 20 µL/min/mg; in data set [12] (liver microsomes) it was 13 µL/min/mg. The solubility (kinetic) at 1.5 h in data set [6] (buffer, pH 7.4) was determined as 6 µM (≈ 2.77 µg/mL). Also, the results for the IC50 in [9] and in data set [10] were 1.7 µM and above 20 µM, respectively. Also, the logD entry in data set [19] is “Nd(Insoluble)”.
For the compound `COc1ccc(NC(=O)N2C3CCC2CN(c2nc(N)nc4scnc24)C3)cc1`, the IC50 result in [17] and in data set [18] was “Nd(Insoluble)” each time. Also, the kinetic solubility at 1.5 h in data set [6] (buffer, pH 7.4) was above 350 µM. For the same compound, the Therm_solubility entry in data set [14] was “Nd(Insoluble)”.
Regarding `Cc1ccc(NC(=O)N2CCN(c3nc(N)nc4sc(-c5cccnc5)nc34)CC2)cc1`, the inhibition result in [20], in data set [21] and in [22] was “inactive” each time. The values for the microsomal CLint at 0.75 h, 3 µM in data set [4] (microsomes) and in data set [12] (microsomes) were 72 µL/min/mg and 32 µL/min/mg, respectively. Besides, the kinetic solubility at 1.5 h in data set [6] (pH 7.4 solution) worked out at 9 µM (≈ 4.02 µg/mL). For the same compound, inhibition in data set [9] was half-maximal at 2 µM (IC50). Moreover, the logD at 1.5 h in data set [16] came out at 3.42.
For the compound `COc1ccc(NC(=O)C2CCN(c3nc(N)nc4scnc34)CC2)cc1`, in data set [23], the IC50 was above 6 µM.
Take `COc1ccc(NC(=O)N2C[C@@H](C)N(c3nc(N)nc4scnc34)[C@@H](C)C2)cc1`: the IC50 entry in [17] and in data set [18] was “Nd(Insoluble)” each time. In addition, in data set [6] (buffer, pH 7.4), the solubility (kinetic) at 1.5 h is 83 µM (≈ 34.3 µg/mL). Moreover, the Therm_solubility entry in data set [14] was “Nd(Insoluble)”.
As for `COc1ccc(NC(=O)N2CCN(c3nc(N)nc4c3ncn4C)[C@@H](C)C2)c(C)c1`, the Vd in data set [1] came to 0.8 L/kg. The compound also displayed a fCmax in data set [2] of 1087 nM. In addition, the half-life in data set [3] is 48 min. In addition, the microsomal CLint at 0.75 h, 3 µM worked out at 10 µL/min/mg in data set [4] (liver microsomes) and 9 µL/min/mg in data set [12] (liver microsomes). The CL/F in data set [5] was found to be 46 mL/min/kg. Besides, the kinetic solubility at 1.5 h in data set [6] (buffer, pH 7.4) is above 350 µM. Further, the fAUC in data set [7] stood at 1.746 µM·h; in [13], 0.447 µM·h. In addition, the clearance in data set [8] came to 19 mL/min/kg. For the same compound, the bioavailability in data set [11] came to 39%. In [14], the solubility thermodynamic at 1.5 h turned out to be 150 µM (≈ 61.6 µg/mL). This compound registered a fraction unbound in data set [15] of 0.2. In addition, in [16], the logD at 1.5 h came to 1.35.
Take `Nc1nc(N2CCN(C(=O)COc3ccc(Cl)cc3)CC2)c2nc(-c3cccnc3)sc2n1`: the IC50 entry in data set [17] and in [18] was “Nd(Insoluble)” throughout. Besides, the microsomal CLint at 0.75 h, 3 µM in data set [4] (liver microsomes) stood at 133 µL/min/mg; in data set [12] (liver microsomes), 34 µL/min/mg. Further, the Kinetic_solubility result in [24] is “Nd(Insoluble)”. Further, in data set [19], the logD result was “Nd(Insoluble)”.
